Measurements: ChEMBL document CHEMBL1133453, “Further studies on nociceptin-related peptides: discovery of a new chemical template with antagonist activity on the nociceptin receptor” (J Med Chem, 2000)
The source made the active and inactive calls. The calls are words filed in the database; no cut-off is given here. Numbered stars: 1 amine (or outer) side, 2 acyl side, 3 side chain; on linkers, the order of the positions; unused ones are H or OH. Square brackets hold non-standard residues; d marks the D form. Peptide text beside a SMILES is read from it. X5 = N[C@@H](Cc1ccc(O)cc1)CN(CC(=O)[*:2])[*:1]; X3 = N[C@@H](CC1CCCCC1)CN(CC(=O)[*:2])[*:1]; X1 = CC(C)C[C@H](N)CN(CC(=O)[*:2])[*:1]; Nphe = O=C(O)CNCc1ccccc1

Columns and labels:
Mus musculus [1] = species: Mus musculus; test: Potency (Emax) against electrically evoked contraction (twitch response) in mouse vas deferens; format: functional
Method in brief: (§1)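 Mouse vas deferens held in Mg2+-free Krebs at 33 °C under 0.3 g resting tension. Field stimulation through platinum electrodes with supramaximal 1-ms pulses at 0.1 Hz, twitches recorded isotonically. After about 2 h equilibration, cumulative concentration-response curves built in 0.5 log steps up to 10 µM. pEC50 taken as the concentration giving half-maximal effect. Mean of at least 3 experiments.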

Mus musculus [2] = species: Mus musculus; test: Compound was tested for agonistic activity against electrically evoked contraction (twitch response) in mouse vas deferens; format: functional, organism-based; method in brief: as §1
Nociceptin receptor [3] = molecular target: T1, Nociceptin receptor (Mus musculus, UniProt P35377); test: Affinity to nociceptin receptors on mouse forebrain membranes by [3H]NC-NH2 displacement.
Method in brief: (§2)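 Forebrain membranes from male Swiss mice (25-30 g), homogenized in 50 mM Tris HCl, 2 mM EDTA, 100 µM PMSF, pH 7.4, then preincubated 30 min at 37 °C. Bound ligand separated by GF/C filtration. Ki obtained by nonlinear least-squares fitting.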

Mus musculus [4] = species: Mus musculus; test: Potency (Emax) against electrically evoked contraction (twitch response) in mouse vas deferens; NA means Inactive up to 10 uM; format: functional, organism-based; method in brief: as §1
Mus musculus [5] = species: Mus musculus; test: Compound was tested for agonistic activity against electrically evoked contraction (twitch response) in mouse vas deferens; NA means Inactive up to 10 uM; format: functional, organism-based; method in brief: as §1
Mus musculus [6] = species: Mus musculus; test: Compound was tested for the antagonistic activity on mouse vas deferens using NC(1-13)NH2 as agonist; NA means Inactive up to 10 uM; format: functional, organism-based
Method in brief: (§3)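 Electrically stimulated mouse vas deferens (Mg2+-free Krebs, 33 °C, 0.1 Hz, 1-ms pulses). Antagonist at 10 µM added 15 min before a cumulative NC(1-13)NH2 concentration-response curve. pKB calculated with the Gaddum-Schild equation, assuming a slope of 1, from the concentration ratio. Mean of at least 3 experiments, with 95% confidence limits.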

Nociceptin receptor [7] = molecular target: T1, Nociceptin receptor; test: Binding affinity towards Orphanin FQ receptor on mouse forebrain membranes was determined using [3H]-NC-NH2 as radioligand; set-up: species or system Membrane
Method in brief: as §2, with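 “°C. Competition against 0.5 nM [3H]NC-NH2 using 200 µg protein per assay, run in duplicate, 120 min at 25 °C.” for “°C.”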

Mus musculus [8] = species: Mus musculus; test: Potency (Emax) at 10 uM against electrically evoked contraction (twitch response) in mouse vas deferens; Slight effect (50% inhibition was detected at 10 uM); format: functional, organism-based; method in brief: as §1
Mus musculus [9] = species: Mus musculus; test: Compound was tested for agonistic activity against electrically evoked contraction (twitch response) in mouse vas deferens; Slight effect (50% inhibition was detected at 10 uM); format: functional, organism-based; details: filed as partial agonist; method in brief: as §1
Mus musculus [10] = species: Mus musculus; test: Compound was tested for the antagonistic activity on mouse vas deferens using NC(1-13)NH2 as agonist; format: functional; method in brief: as §3

T1 sequence (P35377 whole entry): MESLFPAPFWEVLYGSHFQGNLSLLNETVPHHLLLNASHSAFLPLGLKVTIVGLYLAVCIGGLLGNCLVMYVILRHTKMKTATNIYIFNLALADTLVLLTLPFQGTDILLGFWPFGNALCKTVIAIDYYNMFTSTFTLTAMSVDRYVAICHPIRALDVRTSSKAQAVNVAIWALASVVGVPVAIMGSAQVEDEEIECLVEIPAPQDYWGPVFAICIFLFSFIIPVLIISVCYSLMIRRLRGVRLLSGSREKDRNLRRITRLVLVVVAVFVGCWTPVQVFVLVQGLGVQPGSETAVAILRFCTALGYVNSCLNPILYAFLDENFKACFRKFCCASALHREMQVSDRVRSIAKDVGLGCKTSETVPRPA

SMILES | Emax (Mus musculus [1]) [%] | EC50 (Mus musculus [2]) [µM] | Ki (Nociceptin receptor [3]) [µM] | Emax (Mus musculus [4]) | Log EC50 (Mus musculus [5]) | pKB (Mus musculus [6]) | Ki (Nociceptin receptor [7]) [µM] | Emax (Mus musculus [8]) | Log EC50 (Mus musculus [9]) | pKB (Mus musculus [10])
C[C@H](NC(=O)CNC(=O)[C@@H](NC(=O)[C@H](Cc1ccccc1)NC(=O)CNC(=O)CNC(=O)[C@@H](N)Cc1ccccc1)[C@@H](C)O)C(=O)N[C@@H](CCCNC(=N)N)C(=O)N[C@@H](CCCCN)C(=O)N[C@@H](CO)C(=O)N[C@@H](C)C(=O)N[C@@H](CCCNC(=N)N)C(=O)N[C@@H](CCCCN)C(N)=O | -84 | 0.0158 | – | – | – | – | – | – | – | –
C[C@H](NC(=O)CNC(=O)[C@@H](NC(=O)[C@H](Cc1ccccc1)NC(=O)CNC(=O)CNC(=O)[C@@H](N)CC1CCCCC1)[C@@H](C)O)C(=O)N[C@@H](CCCN=C(N)N)C(=O)N[C@@H](CCCCN)C(=O)N[C@@H](CO)C(=O)N[C@@H](C)C(=O)N[C@@H](CCCN=C(N)N)C(=O)N[C@@H](CCCCN)C(N)=O | -84 | 0.0126 | 0.001 | – | – | – | – | – | – | –
Cc1ccc(CNCC(=O)NCC(=O)NCC(=O)N[C@@H](Cc2ccccc2)C(=O)N[C@H](C(=O)NCC(=O)N[C@@H](C)C(=O)N[C@@H](CCCN=C(N)N)C(=O)N[C@@H](CCCCN)C(=O)N[C@@H](CO)C(=O)N[C@@H](C)C(=O)N[C@@H](CCCN=C(N)N)C(=O)N[C@@H](CCCCN)C(N)=O)[C@@H](C)O)cc1 | – | – | 2.51 | inactive | inactive | inactive | – | – | – | –
C[C@H](NC(=O)CNC(=O)[C@@H](NC(=O)[C@H](Cc1ccccc1)NC(=O)CNC(=O)CNC(=O)CNCc1ccc(O)cc1)[C@@H](C)O)C(=O)N[C@@H](CCCN=C(N)N)C(=O)N[C@@H](CCCCN)C(=O)N[C@@H](CO)C(=O)N[C@@H](C)C(=O)N[C@@H](CCCN=C(N)N)C(=O)N[C@@H](CCCCN)C(N)=O | – | – | 3.16 | inactive | inactive | inactive | – | – | – | –
Cc1ccc(C[C@H](N)C(=O)NCC(=O)NCC(=O)N[C@@H](Cc2ccccc2)C(=O)N[C@H](C(=O)NCC(=O)N[C@@H](C)C(=O)N[C@@H](CCCN=C(N)N)C(=O)N[C@@H](CCCCN)C(=O)N[C@@H](CO)C(=O)N[C@@H](C)C(=O)N[C@@H](CCCN=C(N)N)C(=O)N[C@@H](CCCCN)C(N)=O)[C@@H](C)O)cc1 | -70 | 2.51 | 0.2 | – | – | – | – | – | – | –
C[C@H](NC(=O)CNC(=O)[C@@H](NC(=O)[C@H](Cc1ccccc1)NC(=O)CNC(=O)CNC(=O)CNCC1CCCCC1)[C@@H](C)O)C(=O)N[C@@H](CCCN=C(N)N)C(=O)N[C@@H](CCCCN)C(=O)N[C@@H](CO)C(=O)N[C@@H](C)C(=O)N[C@@H](CCCN=C(N)N)C(=O)N[C@@H](CCCCN)C(N)=O | – | – | 2.51 | inactive | inactive | inactive | – | – | – | –
C[C@H](NC(=O)CNC(=O)[C@@H](NC(=O)[C@H](Cc1ccccc1)NC(=O)CNC(=O)CNC(=O)[C@@H](N)Cc1ccccc1)[C@@H](C)O)C(=O)N[C@@H](CCCN=C(N)N)C(=O)N[C@@H](CCCCN)C(N)=O (H-FGGFTGARK-NH2) | – | – | > 10 | inactive | inactive | inactive | – | – | – | –
C[C@H](NC(=O)CNC(=O)[C@@H](NC(=O)[C@H](Cc1ccccc1)NC(=O)CNC(=O)CNC(=O)[C@@H](N)Cc1ccccc1)[C@@H](C)O)C(=O)N[C@@H](CCCN=C(N)N)C(=O)N[C@@H](CCCCN)C(=O)N[C@@H](CO)C(=O)N[C@@H](C)C(=O)N[C@@H](CCCN=C(N)N)C(N)=O (H-FGGFTGARKSAR-NH2) | -79 | 0.794 | 0.0251 | – | – | – | – | – | – | –
CC(C)C[C@H](N)C(=O)NCC(=O)NCC(=O)N[C@@H](Cc1ccccc1)C(=O)N[C@H](C(=O)NCC(=O)N[C@@H](C)C(=O)N[C@@H](CCCN=C(N)N)C(=O)N[C@@H](CCCCN)C(=O)N[C@@H](CO)C(=O)N[C@@H](C)C(=O)N[C@@H](CCCN=C(N)N)C(=O)N[C@@H](CCCCN)C(N)=O)[C@@H](C)O (H-LGGFTGARKSARK-NH2) | -80 | 0.0251 | 0.00251 | – | – | – | – | – | – | –
C[C@H](NC(=O)CNC(=O)[C@@H](NC(=O)[C@H](Cc1ccccc1)NC(=O)CNC(=O)CNC(=O)[C@@H](N)Cc1ccc(O)cc1)[C@@H](C)O)C(=O)N[C@@H](CCCN=C(N)N)C(=O)N[C@@H](CCCCN)C(=O)N[C@@H](CO)C(=O)N[C@@H](C)C(=O)N[C@@H](CCCN=C(N)N)C(=O)N[C@@H](CCCCN)C(N)=O (H-YGGFTGARKSARK-NH2) | -89 | 0.0251 | 0.00398 | – | – | – | – | – | – | –
C[C@H](NC(=O)CNC(=O)[C@@H](NC(=O)[C@H](Cc1ccccc1)NC(=O)CNC(=O)CNC(=O)CNCc1ccccc1)[C@@H](C)O)C(=O)N[C@@H](CCCN=C(N)N)C(=O)N[C@@H](CCCCN)C(N)=O (H-[Nphe]GGFTGARK-NH2) | – | – | – | inactive | inactive | inactive | > 10 | – | – | –
C[C@H](NC(=O)CNC(=O)[C@@H](NC(=O)[C@H](Cc1ccccc1)NC(=O)CNC(=O)CNC(=O)CNCc1ccccc1)[C@@H](C)O)C(=O)N[C@@H](CCCN=C(N)N)C(=O)N[C@@H](CCCCN)C(=O)N[C@@H](CO)C(=O)N[C@@H](C)C(=O)N[C@@H](CCCN=C(N)N)C(N)=O (H-[Nphe]GGFTGARKSAR-NH2) | – | – | 3.16 | inactive | inactive | inactive | – | – | – | –
CC(C)C[C@H](N)CNCC(=O)NCC(=O)N[C@@H](Cc1ccccc1)C(=O)N[C@H](C(=O)NCC(=O)N[C@@H](C)C(=O)N[C@@H](CCCN=C(N)N)C(=O)N[C@@H](CCCCN)C(=O)N[C@@H](CO)C(=O)N[C@@H](C)C(=O)N[C@@H](CCCN=C(N)N)C(=O)N[C@@H](CCCCN)C(N)=O)[C@@H](C)O (H-[X1]GFTGARKSARK-NH2) | – | – | 0.0158 | – | – | – | – | Partially active | Partial agonist | 5.4
C[C@H](NC(=O)CNC(=O)[C@@H](NC(=O)[C@H](Cc1ccccc1)NC(=O)CNC(=O)CNC[C@@H](N)CC1CCCCC1)[C@@H](C)O)C(=O)N[C@@H](CCCN=C(N)N)C(=O)N[C@@H](CCCCN)C(=O)N[C@@H](CO)C(=O)N[C@@H](C)C(=O)N[C@@H](CCCN=C(N)N)C(=O)N[C@@H](CCCCN)C(N)=O (H-[X3]GFTGARKSARK-NH2) | – | – | 0.316 | inactive | inactive | inactive | – | – | – | –
C[C@H](NC(=O)CNC(=O)[C@@H](NC(=O)[C@H](Cc1ccccc1)NC(=O)CNC(=O)CNC[C@@H](N)Cc1ccc(O)cc1)[C@@H](C)O)C(=O)N[C@@H](CCCN=C(N)N)C(=O)N[C@@H](CCCCN)C(=O)N[C@@H](CO)C(=O)N[C@@H](C)C(=O)N[C@@H](CCCN=C(N)N)C(=O)N[C@@H](CCCCN)C(N)=O (H-[X5]GFTGARKSARK-NH2) | – | – | 0.1 | – | – | – | – | Partially active | Partial agonist | 5.7
